In ChEMBL document CHEMBL5058577, “EUbOPEN Chemogenomics Library 2 (Multiplex)” (2022):

Test system: Fibroblast
Assay: Multiplex assay against human fibroblast
Type: toxicity, cell-based
Summary of the method: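 Tubulin, mitochondrial-mass and membrane-permeability phenotypes are per cents of healthy-nucleus cells. Cells were gated by CellPathfinder machine learning into Hoechst high-intensity objects or normal cells, normal cells into healthy, pyknosed or fragmented nuclei, and pyknosed cells into mitotic or apoptotic. Before that, live cells stained at seeding with Hoechst33342, BioTracker Green Microtubule Cytoskeleton Dye, MitoTracker Red and Annexin V Alexa Fluor 680 were imaged on a CQ1 microscope at 37°C and 5% CO2 after compound addition.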

[1] = 12 h, 1 µM, compound concentration 1 uM, replicate 1
[2] = 12 h, 1 µM, compound concentration 1 uM, replicate 2
[3] = 12 h, 10 µM, compound concentration 10 uM, replicate 1
[4] = 12 h, 10 µM, compound concentration 10 uM, replicate 2
[5] = 24 h, 1 µM, compound concentration 1 uM, replicate 1
[6] = 24 h, 1 µM, compound concentration 1 uM, replicate 2
[7] = 24 h, 10 µM, compound concentration 10 uM, replicate 1
[8] = 24 h, 10 µM, compound concentration 10 uM, replicate 2
[9] = 48 h, 1 µM, compound concentration 1 uM, replicate 1
[10] = 48 h, 1 µM, compound concentration 1 uM, replicate 2
[11] = 48 h, 10 µM, compound concentration 10 uM, replicate 1
[12] = 48 h, 10 µM, compound concentration 10 uM, replicate 2

For `COCCn1c(C)c(C)s/c1=N\C(=O)C1C(C)(C)C1(C)C`, the “Population Apoptotic (%)” value [1] was 43%, the “Population Fragmented Nuclei (%)” value [1] was 18% and the “Population Healthy Nuclei (%)” value [1] was 69%. For the same molecule, the “Population Hoechst High Intensity Objects (%)” value [1] was 0%, the “Population Membrane Permeable-Phenotype (%)” value [1] was 0% and the “Population Mitochondria Different-Phenotype (%)” value [1] was 7%. For the same molecule, the “Population Mitotic Cells (%)” value [1] was 56%, the “Population Normal (%)” value [1] was 99% and the “Population Pyknosed Nuclei (%)” value [1] was 11%. The “Population Tubulin-Different-Phenotype (%)” value [1] was 34%, the “Total Cell Count” value [1] was 136 and the “Population Apoptotic (%)” value [2] was 40%. For the same molecule, the “Population Fragmented Nuclei (%)” value [2] was 22%, the “Population Healthy Nuclei (%)” value [2] was 57% and the “Population Hoechst High Intensity Objects (%)” value [2] was 4%. For the same molecule, the “Population Membrane Permeable-Phenotype (%)” value [2] was 1%, the “Population Mitochondria Different-Phenotype (%)” value [2] was 5% and the “Population Mitotic Cells (%)” value [2] was 60%. The “Population Normal (%)” value [2] was 95%, the “Population Pyknosed Nuclei (%)” value [2] was 19% and the “Population Tubulin-Different-Phenotype (%)” value [2] was 32%. For the same molecule, the “Total Cell Count” value [2] was 133, the “Population Apoptotic (%)” value [3] was 64% and the “Population Fragmented Nuclei (%)” value [3] was 19%. For the same molecule, the “Population Healthy Nuclei (%)” value [3] was 59%, the “Population Hoechst High Intensity Objects (%)” value [3] was 2% and the “Population Membrane Permeable-Phenotype (%)” value [3] was 1%. For the same molecule, the “Population Mitochondria Different-Phenotype (%)” value [3] was 14%, the “Population Mitotic Cells (%)” value [3] was 35% and the “Population Normal (%)” value [3] was 97%. For the same molecule, the “Population Pyknosed Nuclei (%)” value [3] was 20%, the “Population Tubulin-Different-Phenotype (%)” value [3] was 56% and the “Total Cell Count” value [3] was 167. The “Population Apoptotic (%)” value [4] was 37%, the “Population Fragmented Nuclei (%)” value [4] was 38% and the “Population Healthy Nuclei (%)” value [4] was 40%. The “Population Hoechst High Intensity Objects (%)” value [4] was 6%, the “Population Membrane Permeable-Phenotype (%)” value [4] was 13% and the “Population Mitochondria Different-Phenotype (%)” value [4] was 8%. The “Population Mitotic Cells (%)” value [4] was 62%, the “Population Normal (%)” value [4] was 93% and the “Population Pyknosed Nuclei (%)” value [4] was 21%. For the same molecule, the “Population Tubulin-Different-Phenotype (%)” value [4] was 64%, the “Total Cell Count” value [4] was 120 and the “Population Apoptotic (%)” value [5] was 64%. The “Population Fragmented Nuclei (%)” value [5] was 15%, the “Population Healthy Nuclei (%)” value [5] was 72% and the “Population Hoechst High Intensity Objects (%)” value [5] was 2%. For the same molecule, the “Population Membrane Permeable-Phenotype (%)” value [5] was 1%, the “Population Mitochondria Different-Phenotype (%)” value [5] was 5% and the “Population Mitotic Cells (%)” value [5] was 35%. The “Population Normal (%)” value [5] was 97%, the “Population Pyknosed Nuclei (%)” value [5] was 11% and the “Population Tubulin-Different-Phenotype (%)” value [5] was 38%. For the same molecule, the “Total Cell Count” value [5] was 122, the “Population Apoptotic (%)” value [6] was 54% and the “Population Fragmented Nuclei (%)” value [6] was 28%. For the same molecule, the “Population Healthy Nuclei (%)” value [6] was 54%, the “Population Hoechst High Intensity Objects (%)” value [6] was 3% and the “Population Membrane Permeable-Phenotype (%)” value [6] was 5%. The “Population Mitotic Cells (%)” value [6] was 45%, the “Population Normal (%)” value [6] was 96% and the “Population Pyknosed Nuclei (%)” value [6] was 17%. For the same molecule, the “Population Tubulin-Different-Phenotype (%)” value [6] was 37%, the “Total Cell Count” value [6] was 132 and the “Population Apoptotic (%)” value [7] was 68%. The “Population Fragmented Nuclei (%)” value [7] was 20%, the “Population Healthy Nuclei (%)” value [7] was 59% and the “Population Hoechst High Intensity Objects (%)” value [7] was 4%. The “Population Membrane Permeable-Phenotype (%)” value [7] was 0%, the “Population Mitochondria Different-Phenotype (%)” value [7] was 15% and the “Population Mitotic Cells (%)” value [7] was 31%. The “Population Normal (%)” value [7] was 95%, the “Population Pyknosed Nuclei (%)” value [7] was 19% and the “Population Tubulin-Different-Phenotype (%)” value [7] was 61%. The “Total Cell Count” value [7] was 154, the “Population Apoptotic (%)” value [8] was 33% and the “Population Fragmented Nuclei (%)” value [8] was 40%. For the same molecule, the “Population Healthy Nuclei (%)” value [8] was 36%, the “Population Hoechst High Intensity Objects (%)” value [8] was 3% and the “Population Membrane Permeable-Phenotype (%)” value [8] was 11%. The “Population Mitochondria Different-Phenotype (%)” value [8] was 19%, the “Population Mitotic Cells (%)” value [8] was 66% and the “Population Normal (%)” value [8] was 96%. For the same molecule, the “Population Pyknosed Nuclei (%)” value [8] was 23%, the “Population Tubulin-Different-Phenotype (%)” value [8] was 66% and the “Total Cell Count” value [8] was 120. For the same molecule, the “Population Apoptotic (%)” value [9] was 60%, the “Population Fragmented Nuclei (%)” value [9] was 23% and the “Population Healthy Nuclei (%)” value [9] was 63%. For the same molecule, the “Population Hoechst High Intensity Objects (%)” value [9] was 4%, the “Population Membrane Permeable-Phenotype (%)” value [9] was 0% and the “Population Mitochondria Different-Phenotype (%)” value [9] was 4%. For the same molecule, the “Population Mitotic Cells (%)” value [9] was 40%, the “Population Normal (%)” value [9] was 95% and the “Population Pyknosed Nuclei (%)” value [9] was 12%. The “Population Tubulin-Different-Phenotype (%)” value [9] was 43%, the “Total Cell Count” value [9] was 123 and the “Population Fragmented Nuclei (%)” value [10] was 31%. The “Population Healthy Nuclei (%)” value [10] was 56%, the “Population Hoechst High Intensity Objects (%)” value [10] was 7% and the “Population Membrane Permeable-Phenotype (%)” value [10] was 2%. The “Population Normal (%)” value [10] was 92%, the “Population Pyknosed Nuclei (%)” value [10] was 11% and the “Population Tubulin-Different-Phenotype (%)” value [10] was 45%. For the same molecule, the “Total Cell Count” value [10] was 140, the “Population Apoptotic (%)” value [11] was 75% and the “Population Fragmented Nuclei (%)” value [11] was 23%. The “Population Healthy Nuclei (%)” value [11] was 56%, the “Population Hoechst High Intensity Objects (%)” value [11] was 7% and the “Population Membrane Permeable-Phenotype (%)” value [11] was 0%. The “Population Mitochondria Different-Phenotype (%)” value [11] was 22%, the “Population Mitotic Cells (%)” value [11] was 25% and the “Population Normal (%)” value [11] was 92%. For the same molecule, the “Population Pyknosed Nuclei (%)” value [11] was 20%, the “Population Tubulin-Different-Phenotype (%)” value [11] was 67% and the “Total Cell Count” value [11] was 151. The “Population Apoptotic (%)” value [12] was 58%, the “Population Fragmented Nuclei (%)” value [12] was 49% and the “Population Healthy Nuclei (%)” value [12] was 34%. The “Population Hoechst High Intensity Objects (%)” value [12] was 8%, the “Population Membrane Permeable-Phenotype (%)” value [12] was 14% and the “Population Mitochondria Different-Phenotype (%)” value [12] was 11%. For the same molecule, the “Population Mitotic Cells (%)” value [12] was 41%, the “Population Normal (%)” value [12] was 91% and the “Population Pyknosed Nuclei (%)” value [12] was 16%. For the same molecule, the “Population Tubulin-Different-Phenotype (%)” value [12] was 65% and the “Total Cell Count” value [12] was 111.
